Consider five compounds from ChEMBL document CHEMBL4396957, “Potent bicyclic inhibitors of malarial cGMP-dependent protein kinase: approaches to combining improvements in cell potency, selectivity and structural novelty” (Bioorg Med Chem Lett, 2019).

Data set [1] deals with Maternal embryonic leucine zipper kinase (Homo sapiens) (UniProt Q14680). Nature of the data set: Inhibition of human MELK at 1 uM relative to control.
For data set [2], the target named is Receptor-interacting serine/threonine-protein kinase 2 (Homo sapiens) (UniProt O43353). The experiment in a line: Inhibition of human RIPK2 at 1 uM relative to control.
For data set [3], the target named is T1, cGMP-dependent protein kinase 1 (Homo sapiens) (UniProt Q13976).
T1 sequence (whole entry): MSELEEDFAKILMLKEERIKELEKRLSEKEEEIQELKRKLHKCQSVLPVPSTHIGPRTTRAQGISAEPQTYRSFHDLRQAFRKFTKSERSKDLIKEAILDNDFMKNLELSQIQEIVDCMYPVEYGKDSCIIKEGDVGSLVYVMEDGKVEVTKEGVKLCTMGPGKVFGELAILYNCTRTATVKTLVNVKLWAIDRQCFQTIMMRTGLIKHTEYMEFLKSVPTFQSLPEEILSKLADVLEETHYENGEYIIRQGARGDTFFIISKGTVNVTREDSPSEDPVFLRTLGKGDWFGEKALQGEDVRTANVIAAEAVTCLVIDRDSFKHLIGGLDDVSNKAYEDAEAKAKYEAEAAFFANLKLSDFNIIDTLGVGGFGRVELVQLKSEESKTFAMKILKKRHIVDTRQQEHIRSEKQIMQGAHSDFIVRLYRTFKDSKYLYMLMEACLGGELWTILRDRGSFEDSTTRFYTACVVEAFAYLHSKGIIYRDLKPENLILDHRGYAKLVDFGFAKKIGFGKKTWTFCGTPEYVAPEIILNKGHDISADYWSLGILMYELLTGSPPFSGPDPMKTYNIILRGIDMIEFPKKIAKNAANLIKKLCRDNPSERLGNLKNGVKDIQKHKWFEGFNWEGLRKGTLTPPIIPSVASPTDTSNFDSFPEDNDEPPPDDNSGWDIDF
The experiment in a line: Inhibition of recombinant human N-terminal His6-tagged full length PKG1alpha expressed in baculovirus infected Sf21 insect cells upto 1 uM relative to control.

Data set [4] concerns the target T1, cGMP-dependent protein kinase 1 (Homo sapiens). The experiment in a line: Inhibition of recombinant human N-terminal His6-tagged full length PKG1beta expressed in baculovirus infected Sf21 insect cells upto 1 uM relative to control.
For the next data set, the system named is HepG2. The experiment in a line: Cytotoxicity against human HepG2 cells assessed as reduction cell viability incubated for 48 hrs by CellTiter-Glo luminescent cell viability assay. It counts as cell-based. The settings on record: hepg2, 48 h. Put shortly: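 HepG2 human liver-derived cells exposed to compound for 48 h in an in vitro viability assay. […]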

The structures appear in SMILES notation. The source made the active and inactive calls. The rule behind the calls is not given here.

Maternal embryonic leucine zipper kinase (Homo sapiens), sequence (Q14680 whole entry, looked up): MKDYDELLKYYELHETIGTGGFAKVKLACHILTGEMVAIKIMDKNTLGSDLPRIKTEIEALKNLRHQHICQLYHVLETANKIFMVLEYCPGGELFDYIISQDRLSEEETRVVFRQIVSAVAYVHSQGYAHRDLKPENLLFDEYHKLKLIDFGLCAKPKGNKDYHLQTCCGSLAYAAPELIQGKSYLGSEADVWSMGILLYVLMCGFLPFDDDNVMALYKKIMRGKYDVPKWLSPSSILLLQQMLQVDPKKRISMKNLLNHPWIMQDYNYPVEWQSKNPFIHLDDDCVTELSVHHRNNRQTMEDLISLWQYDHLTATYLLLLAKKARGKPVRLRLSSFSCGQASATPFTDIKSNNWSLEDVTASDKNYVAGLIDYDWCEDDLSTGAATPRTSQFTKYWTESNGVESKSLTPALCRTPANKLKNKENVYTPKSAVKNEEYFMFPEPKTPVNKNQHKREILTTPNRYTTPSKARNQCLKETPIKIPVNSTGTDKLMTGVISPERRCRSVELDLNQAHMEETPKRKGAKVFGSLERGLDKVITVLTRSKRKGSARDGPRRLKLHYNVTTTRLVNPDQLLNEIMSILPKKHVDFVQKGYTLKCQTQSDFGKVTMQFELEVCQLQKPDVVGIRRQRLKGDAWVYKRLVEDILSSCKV
Receptor-interacting serine/threonine-protein kinase 2 (Homo sapiens), sequence (O43353 whole entry): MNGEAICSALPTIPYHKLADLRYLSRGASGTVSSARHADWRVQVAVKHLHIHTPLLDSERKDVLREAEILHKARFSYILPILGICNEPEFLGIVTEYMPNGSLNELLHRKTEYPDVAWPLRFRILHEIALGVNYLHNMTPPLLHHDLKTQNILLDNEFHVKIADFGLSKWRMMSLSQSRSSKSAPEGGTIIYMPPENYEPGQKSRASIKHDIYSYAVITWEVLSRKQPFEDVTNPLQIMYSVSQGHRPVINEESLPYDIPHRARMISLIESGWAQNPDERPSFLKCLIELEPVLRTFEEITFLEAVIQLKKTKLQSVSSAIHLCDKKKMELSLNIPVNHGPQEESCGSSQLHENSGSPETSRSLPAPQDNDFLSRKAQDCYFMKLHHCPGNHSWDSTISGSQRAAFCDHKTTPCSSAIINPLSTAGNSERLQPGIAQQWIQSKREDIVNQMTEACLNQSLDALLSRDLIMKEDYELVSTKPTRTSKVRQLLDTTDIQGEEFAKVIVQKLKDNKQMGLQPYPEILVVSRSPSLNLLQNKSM

Regarding `CN(C)Cc1ccn2c(-c3ccnc(Nc4ccc(N5CCNCC5)cc4)n3)c(C3CC3)nc2c1`, the results for the inhibition in data set [1] and in data set [2] were greater than 90% and 50 to 90%, respectively.
Consider `CNc1nccc(-c2c(-c3ccc(F)cc3)nc3cc(NCCN(C)C)ccn23)n1`, for which the inhibition in data set [1] and in data set [2] was 50 to 90% each time. In addition, the inhibition entry in data set [3] and in data set [4] was “inactive” each time.
With `CN(C)Cc1ccn2c(-c3ccnc(N)n3)c(-c3ccc(F)cc3)nc2c1`, the inhibition in data set [1] is greater than 90%; in data set [2], 50 to 90%. Besides, the inhibition entry in data set [3] and in data set [4] was “inactive” in each case.
In the case of `CN1CCN(c2ccc3nc(-c4ccc(F)cc4)c(-c4ccnc(N)n4)n3c2)CC1`, in the data set with HepG2, the Activity entry is recorded as “Toxic”.
Turning to `CN1CCN(c2ccn3c(-c4ccnc(N)n4)c(-c4ccc(F)cc4)nc3c2)CC1`, the Activity result in the data set on HepG2 is on record as “Non-Toxic”.
